Molecules are shown by their SMILES. Calls of active or inactive are those of the source. The rule behind the calls is not given here.

Here are results for one compound from ChEMBL document CHEMBL3588770, “Novel spirohydantoin derivative as a potent multireceptor-active antipsychotic and antidepressant agent” (Bioorg Med Chem, 2015).

The test system of series [1] is Mus musculus. In words: In vivo partial agonist activity at 5HT1A receptor in CD-1 mouse assessed as change in body temperature at 5 mg/kg, ip measured after 30 mins (reference value: -0.1 degC). The class given is functional, organism-based. An outline of the steps:
(§1)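 Male CD-1 mice, 7-9 per dose, compound suspended in 1% aqueous Tween 80 and given i.p. at 10 ml/kg. Rectal temperature was taken by thermometer 30, 60, 90 and 120 min after dosing. Change (Δt) is expressed against basal temperature measured at the start. Mean ± SEM, one-way ANOVA with Bonferroni test.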

In series [2] the test system is Rattus norvegicus. The series is described as follows: Induction of lower lip retraction in Wistar rat at 5 to 40 mg/kg, ip. The class given is functional, organism-based.
Series [3] has as its system Mus musculus. The series is described as follows: In vivo partial agonist activity at 5HT1A receptor in CD-1 mouse assessed as change in body temperature at 5 mg/kg, ip measured after 120 mins (reference value: -0.1 degC). It counts as functional, organism-based. The procedure, abridged:
as §1

In series [4] the test system is Mus musculus. The series is described as follows: In vivo partial agonist activity at 5HT1A receptor in CD-1 mouse assessed as change in body temperature at 5 mg/kg, ip measured after 60 mins (reference value: -0.1 degC). The class given is functional, organism-based. An outline of the steps:
as §1

Series [5] has as its system Mus musculus. In words: In vivo partial agonist activity at 5HT1A receptor in CD-1 mouse assessed as change in body temperature at 10 mg/kg, ip measured after 60 mins (reference value: -0.1 degC). The class given is functional, organism-based. The procedure, abridged:
as §1

For series [6], the species on record is Mus musculus. The series is described as follows: Ratio of MED for catalepsy in CD-1 mouse to ED50 for antipsychotic activity in CD-1 mouse.
Series [7] deals with Rattus norvegicus. The series is described as follows: Inhibition of 8-OH-DPAT-induced lower lip retraction in Wistar rat at 5 to 40 mg/kg, ip administered 45 mins before 8-OH-DPAT administration. The class given is functional, organism-based. An outline of the steps:
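Wistar rats, 5-6 per dose, given compound i.p. (1% Tween 80 suspension) 45 min before 8-OH-DPAT (1 mg/kg). Lower lip retraction was scored 15, 30 and 45 min after 8-OH-DPAT on a 0/0.5/1 scale (incisor visibility), giving a maximum total of 3. Mean ± SEM, ANOVA with Bonferroni test.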

Series [8] concerns Mus musculus. In words: In vivo agonist activity at D2 receptor in ip dosed Swiss albino mouse assessed as induction of climbing behaviour. The class given is functional, organism-based.
The test system of series [9] is Mus musculus. In words: Antipsychotic activity in CD-1 mouse assessed as inhibition of D-amphetamine-induced hyperlocomotor activity at 0.156 to 0.625 mg/kg, ip. The class given is functional, organism-based. The procedure, abridged:
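Male CD-1 mice, 8-10 per dose. d-Amphetamine was given s.c. 30 min pretest; test compound i.p. 60 min pretest in 1% Tween 80. After 30 min habituation in the activity monitor, ambulation crossings were counted for 1 h, recorded every 5 min.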

The subject of series [10] is Mus musculus. The series is described as follows: In vivo partial agonist activity at 5HT1A receptor in CD-1 mouse assessed as change in body temperature at 10 mg/kg, ip measured after 120 mins (reference value: -0.1 degC). It counts as functional, organism-based. An outline of the steps:
(§2)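 Male CD-1 mice, 7-9 per dose, dosed i.p. Rectal temperature was recorded at 30, 60, 90 and 120 min. Results are the change from basal temperature taken at the start of the experiment.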

Series [11] deals with Mus musculus. In words: Anti-depressant like activity in Swiss albino mouse assessed as shortening of immobility time at 5 mg/kg, ip by forced swim test. It counts as functional. An outline of the steps: (§3)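 Forced swim test in male Swiss albino mice, 7-9 per dose. Compound was given i.p. in 1% Tween 80 at 10 ml/kg, 60 min pretest. Mice swam for 6 min in a cylinder with 6 cm of water at 23-25 °C. Immobility was scored over the last 4 min. Analysis was one-way ANOVA with Bonferroni.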

In series [12] the test system is Mus musculus. In words: In vivo antagonist activity at D2 receptor in ip dosed Swiss albino mouse assessed as inhibition of apomorphine-induced climbing behaviour administered 10 mins prior to apomophine injection measured after 20 mins. The class given is functional. An outline of the steps:
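Male Swiss albino mice, 5-6 per dose, in metal-bar cages. Compound i.p. was followed 10 min later by apomorphine 3 mg/kg i.p. Climbing time (2–4 paws on the wall) was measured for 2 min starting 20 min after apomorphine. ID50 is the dose inhibiting climbing by 50%.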

Series [13] deals with Mus musculus. The series is described as follows: In vivo agonist activity at 5HT2A receptor in Swiss albino mouse assessed as induction of head twitch response at 5 to 40 mg/kg, ip. The class given is functional, organism-based.
Series [14] has as its system Mus musculus. The series is described as follows: Toxicity in ip dosed spontaneous locomotor activity CD-1 mouse model assessed as dose required to cause sedation. It counts as organism-based. The settings on record: in vivo. The procedure, abridged: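 CD-1 mice, 8-10 per dose, with compound given i.p. in 1% Tween 80 suspension 60 min before testing. After 30 min habituation in individual cages, ambulation (channel crossings) was counted over 1 h, recorded every 5 min. Mean ± SEM, one-way ANOVA with Bonferroni test.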

The test system of series [15] is Mus musculus. In words: Anti-depressant like activity in Swiss albino mouse assessed as shortening of immobility time at 2.5 mg/kg, ip by forced swim test. The class given is functional. The procedure, abridged:
as §3

In series [16] the test system is Mus musculus. In words: Toxicity in ip dosed CD-1 mouse assessed as minimum dose required for induction of catalepsy by bar test. It counts as organism-based. The settings on record: in vivo. An outline of the steps: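 Male CD-1 mice, 10 per group, given compound i.p. (1% Tween 80 suspension). Forelimbs were placed on a horizontal rod 4 cm high at 30, 60 and 120 min. Catalepsy was scored up to 3 (≥60 s on bar). Minimum cataleptogenic dose is the lowest dose giving a mean score ≥1 at any of those times.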

The subject of series [17] is Mus musculus. In words: In vivo partial agonist activity at 5HT1A receptor in CD-1 mouse assessed as change in body temperature at 10 mg/kg, ip measured after 90 mins (reference value: -0.1 degC). The class given is functional, organism-based. An outline of the steps:
as §1

Series [18] concerns Mus musculus. In words: In vivo partial agonist activity at 5HT1A receptor in CD-1 mouse assessed as change in body temperature at 10 mg/kg, ip measured after 30 mins (reference value: -0.1 degC). The class given is functional, organism-based. The procedure, abridged: as §2
Series [19] has as its system Mus musculus. In words: In vivo antagonist activity at 5HT2A receptor in ip dosed Swiss albino mouse assessed as inhibition of (+/-)-DOI-induced head twitch response. It counts as functional. The procedure, abridged:
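Male Swiss albino mice, 5-6 per dose, habituated 20 min in glass cages. Compound was given i.p. 60 min pretest. Head twitches were induced by (±)DOI 2.5 mg/kg and counted for 20 min. ID50 is the dose inhibiting twitches by 50%.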

The test system of series [20] is Mus musculus. In words: Toxicity in Swiss albino mouse assessed as stimulation of spontaneous locomotor activity at 2.5 to 5 mg/kg, ip measured during 2-6 mins session. The settings on record: in vivo. It counts as organism-based. The procedure, abridged: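 Male Swiss albino mice, 8-10 per dose, received compound i.p. 60 min before testing. Each mouse was placed individually in a cage on an infrared activity monitor. Channel crossings (ambulation) were counted from 2 to 6 min, matching the forced swim test observation window.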

Series [21] relates to Mus musculus. The series is described as follows: In vivo partial agonist activity at 5HT1A receptor in CD-1 mouse assessed as change in body temperature at 5 mg/kg, ip measured after 90 mins (reference value: -0.1 degC). The class given is functional, organism-based. An outline of the steps:
as §1

As for `COc1ccccc1N1CCN(CCCCN2C(=O)NC3(CCCc4ccccc43)C2=O)CC1` (stereo unspecified), the deltaT was -0.8 °C in the series with Mus musculus [1]; -0.6 °C in the series on Mus musculus [3]; -0.7 °C in the series with Mus musculus [4]; -1.3 °C in the series on Mus musculus [5]; -1.2 °C in the series with Mus musculus [10]; -1.3 °C in the series with Mus musculus [17]. Besides, the deltaT with Mus musculus [18] is -1.9 °C; with Mus musculus [21] it was -0.7 °C. In addition, the result with Rattus norvegicus [2], in the series on Mus musculus [8] and with Mus musculus [13] was inactive. For the same compound, in the series listed under Mus musculus [6], the Ratio is recorded as 50. Besides, the inhibition entry in the series on Rattus norvegicus [7] and in the series with Mus musculus [9] was “Active” throughout. In the series on Mus musculus [11], the inhibition in vivo at 5 mg/kg was 45%. Besides, the ED50 was 37.9 mg/kg in the series with Mus musculus [12] and 19.6 mg/kg with Mus musculus [19]. Moreover, the Activity with Mus musculus [14] was 2.5 mg/kg; in the series with Mus musculus [16], 30 mg/kg; in the series with Mus musculus [20], “Non-toxic”. Moreover, the inhibition in vivo at 2.5 mg/kg in the series on Mus musculus [15] was determined as 37%.
